AHR act – activators of human aryl hydrocarbon receptor. P35869. AHR-responsive luciferase reporter cells, luminescence. activation, % at 5 µM. 2.5% of 320,000 active. AID 2796; in the data active = activation above about 47%
SR-BI HDL uptake – inhibitors of mouse SR-BI mediated HDL lipid uptake | Q61009 | ldlA[mSR-BI] CHO cells, DiI-HDL uptake fluorescence, 3 h | inhibition, % at 12.5 µM | 0.96% of 320,000 active | AID 488896;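 active = mean replicate inhibition of at least 70% and a set share of replicates each scoring 70 or more; inconclusive = meets just one of the two criteria; inactive = fails both criteria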
Target sequence (Q61009 whole entry, looked up): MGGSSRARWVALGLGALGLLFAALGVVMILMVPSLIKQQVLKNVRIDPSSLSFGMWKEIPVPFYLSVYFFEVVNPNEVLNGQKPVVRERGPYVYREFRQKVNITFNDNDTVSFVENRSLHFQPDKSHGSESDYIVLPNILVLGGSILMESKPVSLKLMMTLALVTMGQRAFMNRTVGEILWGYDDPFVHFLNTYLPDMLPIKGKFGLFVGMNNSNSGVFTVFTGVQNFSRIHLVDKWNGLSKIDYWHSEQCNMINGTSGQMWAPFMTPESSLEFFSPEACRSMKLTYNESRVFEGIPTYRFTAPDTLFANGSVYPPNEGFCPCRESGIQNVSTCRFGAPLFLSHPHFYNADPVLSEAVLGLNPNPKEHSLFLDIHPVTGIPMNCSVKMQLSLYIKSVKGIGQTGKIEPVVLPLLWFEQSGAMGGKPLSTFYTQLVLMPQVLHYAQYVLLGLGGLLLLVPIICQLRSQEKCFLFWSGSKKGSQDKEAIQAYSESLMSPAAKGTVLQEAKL
GAA850 FXN act – frataxin GAA850 promoter activation | HEK293 lucGAA850 FXN promoter luciferase reporter, 24 h; percent of 10 µM SAHA response | activation, % at 6 µM | 0.56% of 360,000 active;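 active = activation above the average of all compounds screened plus 3 SD, cutoff fixed separately per campaign, cut at about 7.5% in these data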
JMJD2C inh – human JMJD2C demethylase inhibition | 0.069% of 330,000 active | Q9H3R0 | GST-JMJD2C(1-420) H3K9me3 demethylation, DELFIA europium | AID 2099 | inhibition, % at 2.35 µM;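 active = more than half of a compound's replicate wells show inhibition beyond 50%, single wells judged on their own value; inconclusive = some, but no more than half, of replicates pass 50% inhibition; inactive = no replicate passes 50% inhibition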;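 also: signal counts dimethyl H3K9 product captured on neutravidin plate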
SR-BI uptake up – activators of SR-BI mediated HDL lipid uptake; 0.096% of 320,000 active; CHO ldlA[mSR-BI] cells, DiI-HDL uptake fluorescence, 3 h; 100 = double the neutral-control signal; AID 504775; activation, % at 12.5 µM;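 active = mean replicate activation of at least 60% and every replicate at or above 60%; inconclusive = mean or all-replicate condition met, but not both; inactive = mean below 60% and not all replicates reaching 60%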
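Material: SR-BI-overexpressing, LDLR-lacking CHO cells | Dosing: Single compound concentration, delivered by pin transfer | Probe or stimulus: Labelled HDL, 10 µg/mL | Signal: Bottom-read cell fluorescence after medium removal, ex 550/em 595 nm | Schedule: 3 h, 37 °C | Evaluation: HDL uptake via cellular fluorescence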
AHR act cf – confirmation of human aryl hydrocarbon receptor activators. shares compounds with AHR act. human cells, AHR-responsive luciferase reporter, luminescence. activation, % at 9 µM. 87% of 2,300 active. AID 2845; in the data active = activation above about 49%;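 also: HepG2 hepatoma cells carrying a DRE-driven firefly luciferase reporter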
PXR act counter – activates human PXR in AHR activator counter-screen. shares compounds with AHR act. 88% of 2,300 active. AID 434939. activation, % at 11.6 µM. cell-based PXR reporter, luciferase luminescence; in the data active = activation above about 11%;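 also: human hepatoma DPX-2 cells expressing full-length human PXR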
Of the large screens only hits and unclear results are named; the others gave an inactive call (follow-up assays come after a bar, where shown). Rows were chosen to be rich in hits. Some 3.7% of all compounds tested hit in one or more screens of this group.

COCC(=O)Nc1nnc(-c2cccs2)s1	AHR act 81 | AHR act cf 94
O=C(CSc1nc2ccccc2c2nc3ccccc3n12)NCc1ccco1	AHR act 80 | AHR act cf 50 | PXR act counter 48
O=C(CCn1c(=O)c2sccc2n(CC(=O)NCc2ccco2)c1=O)NCc1ccccc1	none
Cc1ccc(CN2CN(S(=O)(=O)c3cccs3)c3nc4ccccc4nc32)cc1	none
CC(C)NC(=O)CC1(C(=O)NCc2ccc(Cl)cc2)CCCC1	none
c1ccc(-c2nnc3n2N=C(c2ccc4c(c2)OCO4)CS3)nc1	AHR act 94 | AHR act cf inactive | PXR act counter 13
CCn1c2ccccc2c2cc(NC(=O)N3CCOCC3)ccc21	AHR act 118 | AHR act cf 99 | PXR act counter 109
CNc1ccccc1-c1nc2ccccc2n(C)c1=O	AHR act 113 | AHR act cf 107 | PXR act counter 41
COCCn1c(C)cc(/C=C2/NC(=O)N(c3cccc(Cl)c3)C2=O)c1C	AHR act 122 | AHR act cf inactive | PXR act counter 74
COc1cc2ncc(C(=O)c3ccccc3)c(N3CCN(Cc4ccccc4)CC3)c2cc1OC	none (no result: SR-BI HDL uptake, SR-BI uptake up)
COc1cc(-c2noc(C)c2/C=C/c2ccc(C(=O)O)cc2)cc(OC)c1OC	none
Cc1ccccc1NC(=O)c1ccc(C)c(S(=O)(=O)Nc2cccnc2)c1	none
O=C(Nc1ccc(F)c(F)c1)c1oc2ccccc2c1NC(=O)C1CCCO1 (stereo not given)	AHR act 81 (no result: JMJD2C inh) | AHR act cf 135 | PXR act counter 24
Cc1cccc(/C=N/NC(=O)c2ccc(NC(=O)c3ccc(F)cc3)cc2)n1	none (no result: SR-BI HDL uptake, SR-BI uptake up)
CCc1ccc2oc(-c3cc(N=Cc4cccc(OC)c4O)ccc3O)nc2c1	AHR act 125 (no result: SR-BI HDL uptake, GAA850 FXN act, SR-BI uptake up) | AHR act cf 113 | PXR act counter inactive
O=Nc1c(-c2c(O)[nH]c3cc(Br)ccc23)[nH]c2ccccc12	AHR act 133, SR-BI HDL uptake 118 | AHR act cf 148 | PXR act counter 22
O=C(Nc1ccc2c(c1)OCO2)c1cccc(S(=O)(=O)N2CCOCC2)c1	AHR act 112 | AHR act cf 91 | PXR act counter 36
Cc1ccc(/C=N/Nc2nc3ccccc3[nH]2)s1	AHR act 109 | AHR act cf 143 | PXR act counter 30
O=C(Nc1ccccc1)Nc1ccc2ccccc2c1	none (no result: SR-BI HDL uptake, SR-BI uptake up)
COc1ccc(/C=N/NC(=O)c2cccc(NC(=O)c3ccc(F)cc3)c2)c(C(=O)O)c1OC	AHR act 106 | AHR act cf 93
COc1ccc(C2=CC(=O)C=CC2=O)cc1	none (no result: AHR act, GAA850 FXN act)
CC(OC(=O)c1ccc([N+](=O)[O-])s1)C(=O)NC1CCCCC1C (stereo not given)	none
c1ccc(-c2noc(CSc3nnc(Cc4cccs4)n3-c3ccccc3)n2)cc1	none
O=C(Nc1ccc(Br)cc1)c1ccc(Br)c(S(=O)(=O)Nc2cccnc2)c1	AHR act 98 | AHR act cf 56 | PXR act counter inactive
CN1CCN(/N=C/c2nc(-c3ccccc3Cl)n3ccccc23)CC1	none
Cc1c(C(=O)NCc2ccccc2CN2CCCC2)oc2ccc(F)cc12	AHR act 124 | AHR act cf 112 | PXR act counter 76
c1ccc(C2Nc3ccccc3-c3nc4ccccc4n32)nc1 (stereo not given)	AHR act 80 | AHR act cf 88 | PXR act counter 114
N#CC(C#N)=C1C=CC=CN1/C(=C\c1ccco1)C(=O)c1ccc(Cl)cc1	AHR act 178 | AHR act cf 133 | PXR act counter 51
CCn1cnc2cc(NCc3ccc(Br)cc3)ccc21	AHR act 107 (no result: SR-BI HDL uptake, GAA850 FXN act, SR-BI uptake up) | AHR act cf 113 | PXR act counter 46
N/C(=N\OC(=O)c1ccc(Cl)cc1[N+](=O)[O-])c1ccccn1	AHR act 146 | AHR act cf 53 | PXR act counter 13
CCOC(=O)c1c(NC(=S)NC)sc2c1CC(C)(C)SC2	none
Cc1ccc(-c2noc(-c3cc4ccccc4oc3=O)n2)cc1	none (no result: SR-BI HDL uptake, SR-BI uptake up)
CC(C)CC1Nc2ccc(C(=O)NCCCN3CCCCC3C)cc2NC1=O (stereo not given)	none
CCC1CCCN1Cn1cnc2c([nH]c3ccccc32)c1=O (stereo not given)	AHR act 84 | AHR act cf 78 | PXR act counter 54
Cc1cc(N)ccc1N=Nc1c(C)n(C)n(-c2ccccc2)c1=O	AHR act 87 | AHR act cf 119 | PXR act counter 25
CCC(C)C(=O)Nc1nnc(-c2cccs2)s1 (stereo not given)	AHR act 84 | AHR act cf 81 | PXR act counter 48
O=C(Nc1ccc2c(c1)OCO2)c1ccc2c(c1)OCO2	AHR act 91 | AHR act cf inactive | PXR act counter 18
COc1ccc(S(=O)(=O)N2CCN(C(=O)c3ccco3)CC2)cc1C(C)(C)C	none
CC(=O)N1CCc2c(sc(NC(=O)C3CC3)c2-c2nc3ccccc3s2)C1	AHR act 106 | AHR act cf 100 | PXR act counter 28
O=C(NCc1n[nH]c(=S)n1-c1ccc(Br)cc1)c1ccc(S(=O)(=O)N2CCCCC2)cc1	none
CCc1ccc2nc(N(CCN(C)C)C(=O)c3ccc4ccccc4c3)sc2c1	none
Cc1ccc2nc(Nc3nc(C)cc(C(F)(F)F)n3)nc(C)c2c1	AHR act 98 | AHR act cf 95 | PXR act counter 131
CCn1c(/C=C/c2c[nH]c3ccccc23)nc2ccccc2c1=O	none
CC(Oc1ccc(Br)cc1)C(=O)NCc1ccccn1 (stereo not given)	none
COc1ccccc1-c1nc(-c2ccncc2)no1	AHR act 80 | AHR act cf 83 | PXR act counter 35
O=C(N/N=C/c1ccc([N+](=O)[O-])cc1)c1cccc(N2CCCC2=O)c1	none
CC(=O)c1ccc(N(C(=O)Cc2c[nH]c3ccccc23)C(C(=O)NC2CCCCC2)c2cccs2)cc1 (stereo not given)	none
CCNC(=S)Nc1cccc(NC(=O)c2ccccc2O)c1	AHR act 86 | AHR act cf 124 | PXR act counter 14
O=C(NCCc1ccccc1)C(=O)NCC1OCCN1S(=O)(=O)c1ccc(Br)cc1 (stereo not given)	none
COCCN1Cc2c(sc(C)c2C)N(C(=O)c2ccccc2)C1	AHR act 82 | AHR act cf 84 | PXR act counter 38
O=C(N/N=C/c1cccnc1)c1cc(-c2ccccc2Cl)nc2ccccc12	none (no result: SR-BI uptake up)
CC(=O)Nc1cccc(C(=O)Nc2cccnc2)c1	none
Cc1ccc(Cl)cc1Nc1nc(-c2sc(NC(=O)c3ccccc3)nc2C)cs1	none (no result: SR-BI HDL uptake, GAA850 FXN act, SR-BI uptake up)
c1csc(-c2nc3c4ccccc4c4ccccc4c3[nH]2)c1	AHR act 112 | AHR act cf 96 | PXR act counter 25
Cc1[nH]c(-c2ccc3c(c2)OCO3)nc1C(=O)O	none

Compound activity deposited in PubChem by several laboratories.
